In brackets after ≈: the same amount, converted by molar mass.
Tests used:
U-251 [1] = test: Antiproliferative activity against human U251 cells after 48 hrs by sulforhodamine B assay; type: functional; conditions: U-251, 48 h
In short: (§1)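 Tumor cells grown in RPMI 1640 with 5% fetal bovine serum, with penicillin/streptomycin in experimental cultures. Exposed in 96-well plates to samples in DMSO/RPMI at 0.25, 2.5, 25 and 250 µg/mL, 37 °C, 5% CO2, 48 h. Fixed with 50% trichloroacetic acid before (T0) and after treatment, protein stained with sulforhodamine B and read at 540 nm. GI50, TGI and LC50 in µg/mL from dose-response curves by non-linear regression.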

MCF7 [2] = test: Antiproliferative activity against human MCF7 cells after 48 hrs by sulforhodamine B assay; type: functional; conditions: MCF7, 48 h; in short: as §1
NCI/ADR-RES [3] = test: Antiproliferative activity against human NCI/ADR-RES cells after 48 hrs by sulforhodamine B assay; type: functional; in short: as §1
786-0 [4] = test: Antiproliferative activity against human 786-0 cells after 48 hrs by sulforhodamine B assay; type: functional; conditions: 786-0, 48 h; in short: as §1
NCI-H460 [5] = test: Antiproliferative activity against human NCI-H460 cells after 48 hrs by sulforhodamine B assay; type: functional; conditions: NCI-H460, 48 h; in short: as §1
[6] = Antiproliferative activity against human PC3 cells after 48 hrs by sulforhodamine B assay; type: functional; conditions: PC-3, 48 h; in short: as §1
[7] = Antiproliferative activity against human OVCAR3 cells after 48 hrs by sulforhodamine B assay; type: functional; conditions: OVCAR-3, 48 h; in short: as §1
Vero [8] = test: Cytotoxicity against african green monkey Vero cells after 48 hrs by sulforhodamine B assay; type: cell-based; conditions: chlorocebus sabaeus
U-251 [9] = test: Antiproliferative activity against human U251 cells assessed as tumor growth inhibition after 48 hrs by sulforhodamine B assay; type: functional; conditions: U-251, 48 h; in short: as §1
MCF7 [10] = test: Antiproliferative activity against human MCF7 cells assessed as tumor growth inhibition after 48 hrs by sulforhodamine B assay; type: functional; conditions: MCF7, 48 h; in short: as §1
NCI/ADR-RES [11] = test: Antiproliferative activity against human NCI/ADR-RES cells assessed as tumor growth inhibition after 48 hrs by sulforhodamine B assay; type: functional; in short: as §1
786-0 [12] = test: Antiproliferative activity against human 786-0 cells assessed as tumor growth inhibition after 48 hrs by sulforhodamine B assay; type: functional; conditions: 786-0, 48 h; in short: as §1
NCI-H460 [13] = test: Antiproliferative activity against human NCI-H460 cells assessed as tumor growth inhibition after 48 hrs by sulforhodamine B assay; type: functional; conditions: NCI-H460, 48 h; in short: as §1
[14] = Antiproliferative activity against human PC3 cells assessed as tumor growth inhibition after 48 hrs by sulforhodamine B assay; type: functional; conditions: PC-3, 48 h; in short: as §1
[15] = Antiproliferative activity against human OVCAR3 cells assessed as tumor growth inhibition after 48 hrs by sulforhodamine B assay; type: functional; conditions: OVCAR-3, 48 h; in short: as §1
Vero [16] = test: Cytotoxicity against african green monkey Vero cells assessed as tumor growth inhibition after 48 hrs by sulforhodamine B assay; type: cell-based; conditions: chlorocebus sabaeus
In short: (§2)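 Non-tumor lines (human HaCaT keratinocytes; Vero) in RPMI 1640 with 5% FBS, with penicillin/streptomycin added to experimental cultures. 48 h exposure at 0.25–250 µg/mL (DMSO/RPMI), 37 °C, 5% CO2. TCA fixation at time zero and at end, sulforhodamine B protein stain, absorbance 540 nm. TGI (total growth inhibition) from non-linear regression of the dose-response curve.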

U-251 [17] = test: Cytotoxicity against human U251 cells; type: cell-based
HaCaT [18] = test: Cytotoxicity against human HaCaT cells assessed as tumor growth inhibition after 48 hrs by sulforhodamine B assay; type: cell-based; in short: as §2
HaCaT [19] = test: Cytotoxicity against human HaCaT cells after 48 hrs by sulforhodamine B assay; type: cell-based

SMILES | GI50 (U-251 [1]) | GI50 (MCF7 [2]) | GI50 (NCI/ADR-RES [3]) | GI50 (786-0 [4]) | GI50 (NCI-H460 [5]) | GI50 [6] | GI50 [7] | LC50 (Vero [8]) | TGI (U-251 [9]) | TGI (MCF7 [10]) | TGI (NCI/ADR-RES [11]) | TGI (786-0 [12]) | TGI (NCI-H460 [13]) | TGI [14] | TGI [15] | TGI (Vero [16]) | LC50 (U-251 [17]) | TGI (HaCaT [18]) | LC50 (HaCaT [19])
CCCCCCCC/C=C\CCCCCCCC(=O)N1CCCC1 | 3.8 mg/L (≈ 11.3 µM) | 5.2 mg/L (≈ 15.5 µM) | 0.2 mg/L (≈ 0.596 µM) | 5.2 mg/L (≈ 15.5 µM) | 45.6 mg/L (≈ 136 µM) | 13 mg/L (≈ 38.7 µM) | 11.5 mg/L (≈ 34.3 µM) | 3.9 mg/L (≈ 11.6 µM) | 5.8 mg/L (≈ 17.3 µM) | > 250 mg/L | 5.6 mg/L (≈ 16.7 µM) | 23.3 mg/L (≈ 69.4 µM) | 153 mg/L (≈ 456 µM) | 21.9 mg/L (≈ 65.3 µM) | 14 mg/L (≈ 41.7 µM) | 10.6 mg/L (≈ 31.6 µM) | 14.2 mg/L (≈ 42.3 µM) |  | 
CCCCCC[C@@H](O)C/C=C\CCCCCCCC(=O)NCCO | 3.6 mg/L (≈ 10.5 µM) | 6.5 mg/L (≈ 19 µM) | 2.8 mg/L (≈ 8.2 µM) | 6.6 mg/L (≈ 19.3 µM) | 4.1 mg/L (≈ 12 µM) | 6.3 mg/L (≈ 18.4 µM) | 4.1 mg/L (≈ 12 µM) | 3.4 mg/L (≈ 9.96 µM) | 6.5 mg/L (≈ 19 µM) | 3.7 mg/L (≈ 10.8 µM) | 5.4 mg/L (≈ 15.8 µM) | 20.4 mg/L (≈ 59.7 µM) | 9.8 mg/L (≈ 28.7 µM) | 23.5 mg/L (≈ 68.8 µM) | 8.8 mg/L (≈ 25.8 µM) | 7.6 mg/L (≈ 22.3 µM) |  |  | 
COc1cccc2c1C(=O)c1c(O)c3c(c(O)c1C2=O)C[C@@](O)(C(=O)CO)C[C@@H]3O[C@H]1C[C@H](N)[C@H](O)[C@H](C)O1 [DOXORUBICIN] |  |  |  |  |  |  |  |  | 0.92 mg/L (≈ 1.69 µM) | 3.3 mg/L (≈ 6.07 µM) | 1.6 mg/L (≈ 2.94 µM) | > 25 mg/L | 4.9 mg/L (≈ 9.02 µM) | 11.7 mg/L (≈ 21.5 µM) | 7.6 mg/L (≈ 14 µM) | 4.1 mg/L (≈ 7.54 µM) |  | 2.3 mg/L (≈ 4.23 µM) | 
CCCCCC[C@@H](O)C/C=C\CCCCCCCC(=O)N[C@@H](C)c1ccccc1 | 3.6 mg/L (≈ 8.96 µM) | 5.1 mg/L (≈ 12.7 µM) | 1.9 mg/L (≈ 4.73 µM) | 6.7 mg/L (≈ 16.7 µM) | 8.3 mg/L (≈ 20.7 µM) | 11.7 mg/L (≈ 29.1 µM) | 11.1 mg/L (≈ 27.6 µM) |  | 13.9 mg/L (≈ 34.6 µM) | 84.5 mg/L (≈ 210 µM) | > 250 mg/L | 60.1 mg/L (≈ 150 µM) | 132 mg/L (≈ 329 µM) | 142 mg/L (≈ 353 µM) | > 250 mg/L |  | 63.6 mg/L (≈ 158 µM) |  | 9.7 mg/L (≈ 24.2 µM)
CCCCCC[C@@H](O)C/C=C\CCCCCCCC(=O)N1CCCC1 | 1.5 mg/L (≈ 4.27 µM) | 4.4 mg/L (≈ 12.5 µM) | 4 mg/L (≈ 11.4 µM) | 4.1 mg/L (≈ 11.7 µM) | 6.9 mg/L (≈ 19.6 µM) | 6.2 mg/L (≈ 17.6 µM) | 4.3 mg/L (≈ 12.2 µM) | 4 mg/L (≈ 11.4 µM) | 4.4 mg/L (≈ 12.5 µM) | 1.5 mg/L (≈ 4.27 µM) | 4 mg/L (≈ 11.4 µM) | 6.9 mg/L (≈ 19.6 µM) | 6.2 mg/L (≈ 17.6 µM) | 4.3 mg/L (≈ 12.2 µM) | 4.1 mg/L (≈ 11.7 µM) | 6.8 mg/L (≈ 19.3 µM) |  |  | 
CCCCC/C=C\C/C=C\CCCCCCCC(=O)N1CCCC1 | 4.2 mg/L (≈ 12.6 µM) | 4.2 mg/L (≈ 12.6 µM) | 4.7 mg/L (≈ 14.1 µM) | 4.7 mg/L (≈ 14.1 µM) | 7 mg/L (≈ 21 µM) | 4.7 mg/L (≈ 14.1 µM) | 5.7 mg/L (≈ 17.1 µM) | 13.7 mg/L (≈ 41.1 µM) | 12 mg/L (≈ 36 µM) | 27.5 mg/L (≈ 82.4 µM) | 7.7 mg/L (≈ 23.1 µM) | 21.9 mg/L (≈ 65.7 µM) | 36.6 mg/L (≈ 110 µM) | 32.6 mg/L (≈ 97.7 µM) | 33.9 mg/L (≈ 102 µM) | 45.1 mg/L (≈ 135 µM) | 44.4 mg/L (≈ 133 µM) |  | 
CCCCCCCC/C=C\CCCCCCCC(=O)N[C@H](C)c1ccccc1 | 6.1 mg/L (≈ 15.8 µM) | 6.1 mg/L (≈ 15.8 µM) | 3 mg/L (≈ 7.78 µM) | 26.8 mg/L (≈ 69.5 µM) | 36.6 mg/L (≈ 94.9 µM) | 46.9 mg/L (≈ 122 µM) | 56.9 mg/L (≈ 148 µM) | 10.3 mg/L (≈ 26.7 µM) | 28.3 mg/L (≈ 73.4 µM) | 40.8 mg/L (≈ 106 µM) | 35.3 mg/L (≈ 91.5 µM) | 84.8 mg/L (≈ 220 µM) | 106 mg/L (≈ 274 µM) | 162 mg/L (≈ 419 µM) | > 250 mg/L | 43 mg/L (≈ 112 µM) |  |  | 

From ChEMBL document CHEMBL3392966, “Antiproliferative activity of synthetic fatty acid amides from renewable resources” (Bioorg Med Chem, 2015)
